Compounds with a hit are over-represented: about 12% of the library has one in this group of screens.
WT yeast gro inh: growth inhibition of WT yeast, mitochondrial fusion screen; mitochondrial fusion phenotypic screen, WT strain; inhibition, % at 10 µM; 2.1% of 190,000 active; AID 1362; in the data active = inhibition above about 58%; tested in S. cerevisiae
Diaphorase act: diaphorase activation or chemical reduction counter-screen. Diaphorase/resazurin coupled assay, resorufin fluorescence, 16 min; stronger effect = higher value; 1 = vehicle wells, 0 = NADH-free wells. activation factor at 20 µM. 0.005% of 190,000 active;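 active = diaphorase activity raised at least twofold by the compound at 20 µM; inactive = activation factor below 2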
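Material: Clostridium kluyveri diaphorase, purified enzyme; Quantity: enzyme 0.07 U/mL final; Medium: HEPES pH 7.4 buffer with MgCl2 and Tween 20; Dosing: single compound dose of 20 µM, 1% DMSO final; Schedule: 16 min reaction at room temperature; Measured by: red resorufin fluorescence at 544/590 nm excitation/emission.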
Diaph inh CS: diaphorase inhibition or chemical oxidation counter-screen; diaphorase resazurin-to-resorufin fluorescence, NADH, 16 min; bacterial (C. kluyveri) enzyme, not human; inhibition, % at 20 µM; 0.69% of 190,000 active;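 active = primary screen inhibition at 20 µM above a set limit, cut at about 50% in these data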
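System: Bacterial diaphorase enzyme (C. kluyveri) | Incubation: 16-min room-temperature incubation before reading | Benchmarks: No-NADH positive control and DMSO neutral control | Measured by: Resorufin fluorescence 544/590 nm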
ROMK primary: modulates human ROMK potassium channel activity; B-score at 10 µM; P48048; Tet-inducible ROMK, thallium flux fluorescence; actives lie on both sides; 2% of 130,000 active;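 active = signal ratio slope over the read window, or its plate-corrected B-score, at least 3 SD from the plate mean, either direction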;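 also: B-score of the F/F0 ratio slope over 7 to 12 s after thallium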
Target sequence (P48048 whole entry, looked up): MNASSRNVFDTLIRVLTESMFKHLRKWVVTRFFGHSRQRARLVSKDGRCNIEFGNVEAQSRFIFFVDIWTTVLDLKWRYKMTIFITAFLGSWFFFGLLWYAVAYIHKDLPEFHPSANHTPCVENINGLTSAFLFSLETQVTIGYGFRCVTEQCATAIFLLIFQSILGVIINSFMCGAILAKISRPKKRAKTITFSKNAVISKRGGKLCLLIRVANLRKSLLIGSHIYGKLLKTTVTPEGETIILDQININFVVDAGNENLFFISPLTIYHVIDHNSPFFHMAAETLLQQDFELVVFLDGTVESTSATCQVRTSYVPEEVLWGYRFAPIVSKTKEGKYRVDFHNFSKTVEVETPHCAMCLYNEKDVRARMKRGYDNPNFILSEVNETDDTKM
Lmaj promast: reduces viability of Leishmania major promastigotes | resazurin fluorescence viability | inhibition, % at 10 µM | 9% of 200,000 active | AID 1063; in the data active = inhibition above about 50%;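 also: promastigotes grown with compound for 44 hours at 28 °C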
Cl transport mod: modulates chloride dependent transport by human KCC2; 2.2% of 190,000 active; KCC2 cells, thallium flux FluoZin-2 fluorescence; AID 1456; B-score of Tl+ flux slope (higher = more flux/activation; lower = inhibition) at 10 µM;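 active = thallium flux slope and its plate-corrected score both differing from the plate sample mean at a set confidence after two filtering rounds, in either direction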;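 also: slope of fluorescence scaled to starting intensity during 10 to 20 s after thallium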
Large screens that a line does not name were inactive.

CC(C)(C)c1ccc(-c2noc(-c3ccno3)n2)cc1	none (no result: WT yeast gro inh, Diaphorase act, Diaph inh CS, ROMK primary, Lmaj promast)
S=c1[nH]nc(-c2ccco2)n1/N=C/c1ccc(Cl)cc1Cl	Cl transport mod 16 (no result: ROMK primary)
CN1/C(=C\C=C(/C#N)C(=O)Nc2ccc(Cl)cc2)C(C)(C)c2ccccc21	Lmaj promast 88 (no result: ROMK primary)
CCC(=O)N1CC(C)C(=O)Nc2ccccc21 (stereo not given)	none
CCn1nc(C)c(/C=N/NC(=O)c2ccc3c(c2)c(C)c(C)n3Cc2ccccc2)c1C	none
O=C(O)C1=C[C@H](c2csc3ccccc23)C[C@H](OCc2ccc(CO)cc2)O1	none (no result: ROMK primary)
Fc1cccc(CSc2ccc3nnc(-c4cccnc4)n3n2)c1	none
Cc1ccc(C(=O)Nc2cccc(C(=O)O)c2)cc1S(=O)(=O)N1CCOCC1	none (no result: Cl transport mod)
O=C(Nc1cccnc1)c1cc(-c2ccc(Br)cc2)on1	none (no result: ROMK primary)
S=c1[nH]cnc2scc(-c3ccccc3)c12	Diaph inh CS 64.1, ROMK primary 6.15, Lmaj promast 98.8, Cl transport mod 61.7
Cc1oc(-c2cc(F)ccc2F)nc1CN1CCN(c2ncnc3ccccc23)CC1	none
COc1ccccc1NS(=O)(=O)c1cc(NC(=O)c2ccc3c(c2)OCCO3)ccc1C	Lmaj promast 57.8
O=C(N/N=C/c1ccc(O)c([N+](=O)[O-])c1)C1CC1(c1ccccc1)c1ccccc1 (stereo not given)	Diaph inh CS 72
Cc1ccc(NC(=O)c2cc(-c3cccc(O)c3)on2)cc1C	none (no result: ROMK primary)
CN1CCN(CCCCOc2ccc(F)cc2)CC1	none
Cc1ccc(C(=O)NCc2ccccc2)cc1Br	none
COc1ccccc1NC(=S)N1CCN(Cc2ccc3c(c2)OCO3)CC1	Lmaj promast 96.0
S=C(NCc1ccncc1)Nc1cccc(Cl)c1	none (no result: ROMK primary)
CCc1nnc(NC(=O)Cn2nnc(-c3ccccc3F)n2)s1	none
Cc1oc(-c2ccc(Cl)cc2)nc1CN1CCCC(C(=O)NCc2ccccn2)C1 (stereo not given)	none
N#CC1=C2SCN(c3ccccc3)CN2C(=O)CC1c1c(Cl)cccc1Cl (stereo not given)	Diaph inh CS 51 (no result: ROMK primary)
c1ccc(CCNc2nc(-c3ccccn3)cs2)cc1	Lmaj promast 100
CCOC(=O)N/N=C(C)/C=C/c1ccccc1	none (no result: ROMK primary)
COc1ccc(OCC(=O)NCCc2c[nH]c3ccccc23)cc1	Lmaj promast 64 (no result: Diaphorase act, Diaph inh CS, ROMK primary)
O=C(CSc1nnc(C2CC2)n1-c1ccccc1)Nc1ccc(N2CCOCC2)cc1	none (no result: ROMK primary, Cl transport mod)
O=C(CCCn1cnc([N+](=O)[O-])n1)Nc1ccc(F)c(Cl)c1	Lmaj promast 83
O=C(N/N=C/c1nn(-c2ccccc2)cc1-c1ccc(Cl)cc1)c1ccncc1	Lmaj promast 60
Cc1cccc(N2C(=O)CC(SC(=Nc3ccccc3)Nc3ccccc3)C2=O)c1 (stereo not given)	none (no result: ROMK primary, Cl transport mod)
Cc1ccc(C)c(SCC(=O)OCC(=O)c2ccco2)c1	none (no result: ROMK primary)
COc1ccccc1NC(=O)c1cc(C(=O)Nc2ccccc2OC)cc(N2C(=O)CCC2=O)c1	none
CCC(C)C(NC(=O)[C@@H](NC(=O)c1ccccc1F)C(C)C)C(=O)OC (stereo not given in full)	none
S=c1[nH]cnc2sc(-c3ccccc3)cc12	ROMK primary 7.73, Cl transport mod 196
Cc1c(C(=O)Nc2ccccc2[N+](=O)[O-])csc1-c1ccccc1	WT yeast gro inh 74.0 (no result: ROMK primary)
CCOc1ccc(/C=C/c2c([N+](=O)[O-])c(=O)n(C)c(=O)n2C)cc1	Lmaj promast 65.2
Cc1nc2ccccc2c2oc(C(=O)Nc3ccc4c(c3)OCCO4)cc12	none (no result: ROMK primary, Cl transport mod)
Nc1ccc(N2CCCCC2)c(Cl)c1	none
COc1ccc(OC)c(Nc2nc(-c3sc(NC(=O)c4ccccc4)nc3C)cs2)c1	none (no result: ROMK primary)
Cc1cc(/C=N/n2cnnc2)c(O)c([N+](=O)[O-])c1	none (no result: ROMK primary)
CSc1ccccc1NC(=O)CN(C)CC(=O)Nc1ccccc1F	none
CC1CC(C)(C)NC(=S)N1CCCC(=O)N1CCN(c2ccc(F)cc2)CC1 (stereo not given)	Lmaj promast 82
Cc1cc(Cl)ccc1OCC(O)CN1C(C)CCCC1C (stereo not given)	Lmaj promast 91.0
CNC(=S)NNC(=O)c1ccc(=O)n(Cc2cccc(C(F)(F)F)c2)c1	none
CCCCOc1ccc(C(=O)NNC(=S)NC(=O)CC)cc1	Lmaj promast 93, Cl transport mod 36 (no result: ROMK primary)
CCOc1ccc(-c2[nH]ncc2Oc2ccccc2OC)c(O)c1	none (no result: Cl transport mod)
CCCc1cc2c(cc1NC(=O)c1ccccc1C)OCO2	none
CCOc1ccc(S(=O)(=O)N2CCN(C(=O)c3cc4c(s3)CCCC4)CC2)cc1	WT yeast gro inh 63, Lmaj promast 78
COc1ccc(CNc2nc3ccccc3n2CCN2CCCCC2)c(OC)c1	Lmaj promast 92.2
O=C(NCCCc1ccccc1)Nc1cccc(Cl)c1	WT yeast gro inh 76.9 (no result: ROMK primary)
Cc1ccc(N2C(=O)CC(NNc3nc4ccccc4s3)C2=O)cc1C (stereo not given)	Lmaj promast 56
CC(=O)c1cccc(NC(=O)c2cc(-c3ccc(C)cc3)on2)c1	Lmaj promast 62.3
CC(C)C(NC(=O)c1ccc2c(c1)OCO2)C(=O)N/N=C/c1cccs1 (stereo not given)	none
Brc1cccc(CNc2nc3ccccc3n2CCN2CCCCC2)c1	none (no result: WT yeast gro inh, Diaphorase act, Diaph inh CS, ROMK primary, Lmaj promast)
O=C(NCC1CCCO1)C(=O)NCC(c1ccco1)N1CCN(c2ccccc2F)CC1 (stereo not given)	Lmaj promast 53.5
CCC(C)(C)NC(=O)COc1ccc(OCc2ccccc2)cc1	none
Cc1cccc2c(C(=O)N3CCN(C(=O)c4ccco4)CC3)cc(-c3cccc(Br)c3)nc12	WT yeast gro inh 81
CCOC(=O)C1=C(N)OC2=C(C(=O)CC(C)(C)C2)C1c1cccnc1 (stereo not given)	Lmaj promast 78.0 (no result: ROMK primary)
COc1cccc(CNC(=O)CCC2CCCN(Cc3cc4ccccc4o3)C2)c1 (stereo not given)	Lmaj promast 80
COc1ccc(C)cc1NC(=O)c1ccc(S(=O)(=O)N2CCOCC2)cc1	none
Cc1cccc(NN=C2c3ccccc3-c3ccccc32)c1	none (no result: ROMK primary)
CN1Cc2cccc3c2C(Cc2ccccc2S3)C1 (stereo not given)	Lmaj promast 57 (no result: ROMK primary)
O=S(=O)(c1ccc(Cl)cc1)N1CCN(S(=O)(=O)N2CCCCCC2)CC1	none
CC(C)c1ccc2c(c1)C(c1ccc(N3CCOCC3)cc1)=NNC(c1cccs1)=N2	Lmaj promast 82.6
O=[N+]([O-])c1cccc(C2NCC(c3ccccc3Cl)c3c2[nH]c2ccccc32)c1 (stereo not given)	WT yeast gro inh 70 (no result: Cl transport mod)
COC(=O)c1ccc2c(c1)C(C)(C)C(/C=C/c1ccc(O)cc1)=[N+]2C	Lmaj promast 101 (no result: ROMK primary)
CCC(=O)c1c(NC(CC)CO)cc(C)oc1=O (stereo not given)	none
COC(=O)Nc1ccc(S(=O)(=O)N2CCN(C)CC2)cc1	none (no result: ROMK primary)

Screens as filed in PubChem BioAssay.
